Data as given in PMC3483595 (ChemMedChem, 2012).
≈ marks a conversion by molar mass, not a printed value. Where “and” joins values, the source holds several entries; their conditions need not be identical. Equal entries are not always repeated. Where two headings read alike, the source gives them in different places.

Columns and labels:
B. subtilis 168 [1] = test: Plate assay of bacterial growth; type: cell-based; settings: for MIC, B. subtilis 168: plate assay, overnight incubation
Summary of the method: (§1)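 Exponential-phase cells (OD600 0.5) were mixed into LB with 0.2% glucose and 0.75% soft agar and poured as a lawn. Test compound (1 µL; water- or DMSO-dissolved) was spotted on the set surface and plates were incubated overnight at 37°C. The MIC was the concentration giving a clear growth-inhibition zone relative to the surrounding lawn.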

E. coli MC4100 = test: Plate assay of bacterial growth; type: cell-based; settings: wild-type, overnight incubation
Summary of the method: as §1

E. coli NR698 [2] = test: Plate assay of bacterial growth; type: cell-based; settings: for MIC, E. coli NR698: plate assay, leaky mutant, overnight incubation
EcSecA membrane ATPase = EcSecA membrane ATPase (Escherichia coli, UniProt P10408); test: Membrane ATPase assay of SecA with urea-washed BA13 membrane; type: biochemical; settings: read-out: IC50, EcSecA membrane ATPase
Summary of the method: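 Purified full-length E. coli SecA (1.5 µg per 50 µL) was combined with 3 µg urea-washed membrane from E. coli BA13 (MC4100 secA13(am) supF(ts)). Phosphate was read at 660 nm and expressed as % of the no-inhibitor control; at least triplicate.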

F1F0-ATPase = F1F0-ATPase (Escherichia coli, UniProt P0ABB0+P0ABB4); test: F1F0-proton ATPase activity assay; type: biochemical; settings: read-out: IC50, F1F0-ATPase; E. coli F1F0-proton ATPase in liposomes
Summary of the method: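 F1F0-ATPase from E. coli KY7485 membranes was partially purified by sucrose gradient and reconstituted into liposomes by dialysis. Released phosphate was read photometrically at 660 nm. Activity was expressed as % of the no-inhibitor control; at least triplicate.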

[3] = target: T1, EcSecA translocation ATPase (Escherichia coli, UniProt P10408); test: Translocation ATPase assay of SecA with membrane and proOmpA; type: biochemical; settings: read-out: IC50, EcSecA translocation ATPase
Summary of the method: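 Purified full-length E. coli SecA (1.5 µg per 50 µL) was combined with 3 µg urea-washed BA13 membrane plus 1 µg purified proOmpA precursor. Reaction: 1.2 mM ATP, ovalbumin, Tris-HCl pH 7.6, KCl, NH4Cl, Mg(OAc)2, DTT, 40°C within the linear range. Released phosphate was read at 660 nm and expressed as % remaining activity versus control; at least triplicate.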

SecA ATPase = test: Kinetic experiments versus ATP; type: biochemical; settings: low ATP concentrations, data not shown
[4] = tested on: SecA-dependent protein translocation; test: SecA-dependent in vitro translocation of proOmpA into membrane vesicles; type: biochemical, E. coli; settings: read-out: IC50, in vitro translocation of proOmpA into membrane vesicles; 35S-labeled proOmpA
BsSecA intrinsic ATPase = BsSecA intrinsic ATPase (Bacillus subtilis, UniProt P28366); test: Intrinsic ATPase assay of full-length BsSecA; type: biochemical; settings: read-out: IC50, BsSecA intrinsic ATPase; full-length B. subtilis SecA
Summary of the method: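 Full-length B. subtilis SecA was overexpressed from pT7div and purified, then used at 1.5 µg per 50 µL reaction in solution without membranes. Phosphate release was read at 660 nm and expressed as % remaining activity versus control; at least triplicate.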

EcN68 SecA ATPase = EcN68 SecA ATPase (Escherichia coli, UniProt P10408); test: biochemical; type: biochemical
E. coli NR698 [5] = test: Bactericidal effect assay; type: cell-based; settings: 100 µM, one-hour treatment, exponential-phase cells
B. subtilis 168 [6] = test: Bactericidal effect assay; type: cell-based; settings: 100 µM, one-hour treatment, exponential-phase cells
Summary of the method: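 Exponential-phase cultures (OD600 0.5) in LB with 0.2% glucose were exposed to test compound, with water as the control, for 1 h at 37°C. Cultures were serially diluted and spread on LB plates. Surviving CFU were counted after overnight growth at 37°C, and the effect was expressed as the drop in log CFU. At least triplicate; standard error of the mean.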

E. coli NR698 [7] = test: Liquid culture growth assay; type: cell-based; settings: 50 µM, data not shown
[8] = target: T1, EcSecA translocation ATPase; settings: read-out: IC50, translocation ATPase of SecA; cited from earlier work
[9] = tested on: SecA-dependent protein translocation; settings: read-out: IC50, in vitro protein translocation; cited from earlier work
[10] = cited from earlier work

Sequence of BsSecA intrinsic ATPase (P28366 whole entry): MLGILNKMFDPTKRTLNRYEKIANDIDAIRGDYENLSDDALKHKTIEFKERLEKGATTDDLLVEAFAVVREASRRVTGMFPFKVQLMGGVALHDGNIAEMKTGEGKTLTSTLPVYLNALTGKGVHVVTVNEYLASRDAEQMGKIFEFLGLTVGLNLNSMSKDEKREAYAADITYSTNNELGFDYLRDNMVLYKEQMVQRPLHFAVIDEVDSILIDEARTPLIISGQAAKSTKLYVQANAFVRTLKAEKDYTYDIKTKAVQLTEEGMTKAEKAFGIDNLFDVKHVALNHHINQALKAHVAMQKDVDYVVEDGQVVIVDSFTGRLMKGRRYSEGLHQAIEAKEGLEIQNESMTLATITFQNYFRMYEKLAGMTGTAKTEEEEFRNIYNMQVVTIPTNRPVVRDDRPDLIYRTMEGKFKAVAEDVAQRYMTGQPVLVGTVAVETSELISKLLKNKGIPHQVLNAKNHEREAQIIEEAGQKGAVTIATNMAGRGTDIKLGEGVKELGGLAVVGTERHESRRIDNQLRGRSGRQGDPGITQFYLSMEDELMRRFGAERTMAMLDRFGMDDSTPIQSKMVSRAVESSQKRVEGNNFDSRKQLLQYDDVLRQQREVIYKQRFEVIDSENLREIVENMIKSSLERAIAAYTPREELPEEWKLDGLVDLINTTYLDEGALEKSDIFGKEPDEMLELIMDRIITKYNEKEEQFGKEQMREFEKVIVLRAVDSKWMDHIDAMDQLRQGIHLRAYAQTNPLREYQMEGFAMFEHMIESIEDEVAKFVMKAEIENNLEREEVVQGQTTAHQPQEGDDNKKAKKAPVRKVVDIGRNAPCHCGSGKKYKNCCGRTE
T1 sequence (P10408 whole entry): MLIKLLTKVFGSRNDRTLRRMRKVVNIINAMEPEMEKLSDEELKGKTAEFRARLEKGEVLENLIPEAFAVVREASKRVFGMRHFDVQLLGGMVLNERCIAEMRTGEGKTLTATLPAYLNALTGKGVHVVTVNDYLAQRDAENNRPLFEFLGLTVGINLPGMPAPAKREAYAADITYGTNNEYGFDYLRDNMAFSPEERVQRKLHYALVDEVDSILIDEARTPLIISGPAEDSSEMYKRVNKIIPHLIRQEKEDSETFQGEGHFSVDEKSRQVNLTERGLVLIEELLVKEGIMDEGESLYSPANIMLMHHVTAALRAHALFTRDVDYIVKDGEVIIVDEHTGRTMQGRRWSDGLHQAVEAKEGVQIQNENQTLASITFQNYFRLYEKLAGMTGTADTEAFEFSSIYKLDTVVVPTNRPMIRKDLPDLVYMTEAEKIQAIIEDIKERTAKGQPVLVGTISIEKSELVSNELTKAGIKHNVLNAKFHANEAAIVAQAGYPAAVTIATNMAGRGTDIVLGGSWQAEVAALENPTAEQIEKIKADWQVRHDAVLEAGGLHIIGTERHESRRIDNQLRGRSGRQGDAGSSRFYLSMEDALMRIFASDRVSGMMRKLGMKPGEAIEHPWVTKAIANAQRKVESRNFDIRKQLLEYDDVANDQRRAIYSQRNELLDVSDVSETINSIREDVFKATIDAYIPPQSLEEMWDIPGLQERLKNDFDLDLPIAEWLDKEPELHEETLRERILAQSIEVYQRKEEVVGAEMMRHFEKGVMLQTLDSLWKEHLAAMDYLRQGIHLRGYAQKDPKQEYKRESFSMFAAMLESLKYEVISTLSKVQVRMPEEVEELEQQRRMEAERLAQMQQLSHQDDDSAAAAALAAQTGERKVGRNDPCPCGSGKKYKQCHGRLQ
Sequence of EcN68 SecA ATPase (P10408 1-610): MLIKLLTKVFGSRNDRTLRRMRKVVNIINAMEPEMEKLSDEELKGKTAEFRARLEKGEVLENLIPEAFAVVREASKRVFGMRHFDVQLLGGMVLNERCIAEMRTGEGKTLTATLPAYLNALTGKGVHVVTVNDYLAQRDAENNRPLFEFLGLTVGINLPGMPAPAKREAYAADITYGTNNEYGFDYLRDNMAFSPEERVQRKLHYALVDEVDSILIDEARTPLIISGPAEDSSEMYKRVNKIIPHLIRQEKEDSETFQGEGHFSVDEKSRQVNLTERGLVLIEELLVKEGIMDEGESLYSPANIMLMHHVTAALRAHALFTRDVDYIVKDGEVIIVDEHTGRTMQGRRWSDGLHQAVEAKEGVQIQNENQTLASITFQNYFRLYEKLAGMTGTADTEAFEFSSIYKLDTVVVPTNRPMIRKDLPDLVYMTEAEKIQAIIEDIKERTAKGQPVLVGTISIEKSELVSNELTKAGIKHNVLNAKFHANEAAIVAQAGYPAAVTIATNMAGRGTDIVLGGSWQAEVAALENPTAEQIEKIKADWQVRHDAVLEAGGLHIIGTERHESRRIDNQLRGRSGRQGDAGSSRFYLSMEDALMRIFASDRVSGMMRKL
Sequence of EcSecA membrane ATPase (P10408 whole entry): as the sequence (P10408 whole entry) above

For `O=C([O-])c1ccccc1-c1c2ccc(=O)c(I)c-2oc2c(I)c([O-])ccc12.[Na+].[Na+]` [DI, Diiodofluorescein], the “MIC, B. subtilis 168” value (B. subtilis 168 [1]) was 1 mM and the “MIC, E. coli MC4100” value (E. coli MC4100) was over 3 mM.

With `O.O=C([O-])c1ccccc1-c1c2cc(I)c(=O)c(I)c-2oc2c(I)c([O-])c(I)cc12.[Na+].[Na+]` [EB, Erythrosin B] the “MIC, E. coli NR698” value (E. coli NR698 [2]) was 250 to 500 µM, the IC50 (EcSecA membrane ATPase) was 12 µM and the IC50 (F1F0-ATPase) was about 30 µM. For the same molecule, the IC50 [3] was 10 µM, the “Mode of inhibition against ATP” value (SecA ATPase) was “competitive inhibitors against ATP” and the IC50 [4] was 4000 nM. The “MIC, B. subtilis 168” value (B. subtilis 168 [1]) was 0.25 to 0.5 mM, the IC50 (BsSecA intrinsic ATPase) was 70 µM and the “MIC, E. coli MC4100” value (E. coli MC4100) was over 10 mM.

Molecule `O=C1OC2(c3ccccc31)c1cc(Br)c(O)c(Br)c1Oc1c2cc(Br)c(O)c1Br` [EY, Eosin Y] has an MIC (E. coli NR698 [2]; Escherichia coli, NR698, read-out: MIC, E. coli NR698) of 1000 to 2500 µM (≈ 648 to 1620 µg/mL), an IC50 (EcN68 SecA ATPase) of 25 µM and an MIC (B. subtilis 168 [1]; Bacillus subtilis, 168, read-out: MIC, B. subtilis 168) of 2500 µM (≈ 1620 µg/mL).

In the case of `O=C1OC2(c3cc(I)c(O)c(I)c3Oc3c2cc(I)c(O)c3I)c2c(Cl)c(Cl)c(Cl)c(Cl)c21` [RB, Rose Bengal], the “MIC, E. coli NR698” value (E. coli NR698 [2]) is reported as 3.1 µM (≈ 3.02 µg/mL), the IC50 (F1F0-ATPase) is reported as about 10 µM and the “Mode of inhibition against ATP” value (SecA ATPase) is reported as “competitive inhibitors against ATP”. The IC50 [4] was 250 nM and ~250 nM, the “MIC, B. subtilis 168” value (B. subtilis 168 [1]) was 0.0031 mM (≈ 3.02 µg/mL) and the “Decrease of cell survival (CFU)” value (E. coli NR698 [5]) was “about 10 log units”. The “Decrease of cell survival (CFU)” value (B. subtilis 168 [6]) was about 8 log units, the IC50 (BsSecA intrinsic ATPase) was 7 µM and the “MIC, E. coli MC4100” value (E. coli MC4100) was over 1 mM. For the same molecule, the “Inhibition of growth in liquid culture” value (E. coli NR698 [7]) was “completely inhibits”.

In the case of `[N-]=[N+]=[N-].[Na+]` [Sodium azide], the “Inhibition of the intrinsic ATPase of SecA” value (EcN68 SecA ATPase; at concentrations as high as 10 mM, cf. Table 1 EcN68) is listed as “not inhibited”, the IC50 [8] is listed as 5 mM and the IC50 [9] is listed as 600 µM.

For `C/C=C/[C@H]1C(C)=C[C@H]2C[C@H](C)[C@H](O)C[C@H]2[C@]1(C)/C=C(C)/C=C/C(=O)O` [pannomycin], the “MIC, antibacterial activity” value [10] is given as “mM range”.

With Dinitrofluorescein [DN] the “MIC, E. coli NR698” value (E. coli NR698 [2]) was 10000 to 20000 µM and the “MIC, B. subtilis 168” value (B. subtilis 168 [1]) was 10 mM.
